The text below walks through data of ChEMBL document CHEMBL1125510, “Analogs of the delta opioid receptor selective cyclic peptide [2-D-penicillamine,5-D-penicillamine]-enkephalin: 2',6'-dimethyltyrosine and Gly3-Phe4 amide bond isostere substitutions” (J Med Chem, 1992).

SMILES strings stand for the structures. Some results are limits rather than exact numbers.

Test [1] is filed under the species Mus musculus. In words: Concentration of the Compound that inhibits electrically-induced contractions of the mouse vas deferens by 50%. In kind it is functional, organism-based. Put shortly:
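Electrically stimulated isolated mouse vas deferens at 37 °C. Buffer had no tyrosine, ascorbic acid or disodium edetate. IC50 is the concentration that halves contractions, given as mean ± SD of two or three experiments.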

For test [2], the system named is NG108-15. In words: Concentration that inhibited PGE-stimulated cAMP formation by 50%, in NG108-15 cells. Format: functional, cell-based. The following applies: Murinae. Put shortly: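 NG108-15 neuroblastoma cells stimulated with PGE1. cAMP measured by radioimmunoassay. EC50 is the concentration that inhibits 50% of stimulated cAMP formation, given as mean ± SD of two determinations.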
In general terms: cAMP levels reflect the balance of adenylyl cyclase and phosphodiesterase activity.

For test [3], the species on record is Mus musculus. In words: Antinociceptive effect determined at 30 min post injection by tail flick test. Format: functional, organism-based. In short, it runs like this:
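Male CD-1 mice, 20–30 g, screened beforehand (TFL ≤ 4.0 s or HPL ≤ 15 s). Groups of 10 dosed sc with vehicle or 10, 30 or 100 mg/kg at 10 mL/kg. Radiant-heat beam focused on blackened tail, and withdrawal latency read by photosensor as the mean of two readings (12 s cutoff). ED50 ± SE in mg/kg taken at 30 min.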
(Thermal pain tests record how soon the animal reacts.)

The species named for test [4] is Mus musculus. In words: Antinociceptive effect determined at 30 min post injection by writhing test. Format: functional, organism-based. In general terms: Writhing tests count abdominal constrictions after an irritant is injected.
Test [5] has as its system Mus musculus. The test is described as follows: Antinociceptive effect determined at 30 min post injection by writhing test; Inactive at 30 mg/kg, the highest dose tested. Format: functional, organism-based. More on the design: dose 30 mg/kg.
For test [6], the target named is Delta-type opioid receptor (Rattus norvegicus, UniProt P33533). In words: Compound was evaluated for its binding affinity by displacement [3H]- DSLET from Opioid receptor delta 1 by using opioid radioligand binding assay. In short, it runs like this:
(§1)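 Male Sprague-Dawley rat forebrain membranes in 50 mM Tris, pH 7.4. Competition against [3H]DSLET (2 nM final, δ) or [3H]DAMPGO (4 nM final, μ). Nonspecific binding defined with 10 μM levorphan. Incubated 60–90 min at 25 °C, then filtered on GF/B and counted. Ki given as mean ± SEM from at least three experiments.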

The target of test [7] is Mu-type opioid receptor (Rattus norvegicus, UniProt P33535). The test is described as follows: Compound was evaluated for its binding affinity by displacement of [3H]- DAMPGO from opioid receptor mu by using opioid radioligand binding assay. In short, it runs like this:
as §1

For test [8], the target named is Mu-type opioid receptor (Rattus norvegicus) (UniProt P33535). The test is described as follows: Ratio on opioid receptor mu (ki(nM)) to the opioid receptor delta (Ki(nM)).
Mu-type opioid receptor (Rattus norvegicus), sequence (P33535 whole entry): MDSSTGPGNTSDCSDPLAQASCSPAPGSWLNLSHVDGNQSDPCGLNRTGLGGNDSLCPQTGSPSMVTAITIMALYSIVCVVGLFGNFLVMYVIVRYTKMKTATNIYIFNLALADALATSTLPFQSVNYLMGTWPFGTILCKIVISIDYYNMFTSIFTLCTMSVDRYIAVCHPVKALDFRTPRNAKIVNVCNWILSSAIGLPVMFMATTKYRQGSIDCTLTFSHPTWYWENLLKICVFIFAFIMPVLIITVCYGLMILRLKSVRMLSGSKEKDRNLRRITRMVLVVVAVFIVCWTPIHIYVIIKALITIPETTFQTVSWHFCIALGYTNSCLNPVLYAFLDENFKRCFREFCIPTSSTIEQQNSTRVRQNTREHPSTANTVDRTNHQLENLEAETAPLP

Mu-type opioid receptor, sequence (P33535 whole entry): as above
Delta-type opioid receptor, sequence (P33533 whole entry): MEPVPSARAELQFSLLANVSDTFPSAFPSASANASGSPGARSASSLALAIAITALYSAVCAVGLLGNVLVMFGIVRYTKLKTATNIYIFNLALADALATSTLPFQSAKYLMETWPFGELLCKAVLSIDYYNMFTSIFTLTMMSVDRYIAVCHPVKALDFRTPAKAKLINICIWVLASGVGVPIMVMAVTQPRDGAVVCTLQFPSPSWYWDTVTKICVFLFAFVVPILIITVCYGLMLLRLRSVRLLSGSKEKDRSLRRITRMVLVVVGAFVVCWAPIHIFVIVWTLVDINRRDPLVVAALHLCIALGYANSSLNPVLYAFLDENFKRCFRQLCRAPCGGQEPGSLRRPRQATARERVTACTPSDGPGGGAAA

Take `CC1(C)SSC(C)(C)[C@@H](NC(=O)[C@@H](N)Cc2ccc(O)cc2)C(=O)NCC(=O)N[C@@H](Cc2ccccc2)C(=O)N[C@H]1C(=O)O`: the EC50 in test [1] (Mus musculus) came to 5.2 nM; in test [2], 18 nM.

Take `COC(=O)[C@@H]1NC(=O)[C@H](Cc2ccccc2)NC(=O)CNC(=O)[C@H](NC(=O)[C@@H](N)Cc2c(C)cc(O)cc2C)C(C)(C)SSC1(C)C.Cl`: the EC50 in test [3] was found to be 40 mg/kg; in test [1] (Mus musculus), 0.65 nM; in test [4], 2.1 mg/kg; in test [2] it was 1.1 nM.

For the molecule `COC(=O)[C@@H]1NC(=O)[C@H](Cc2ccccc2)NC(=O)CNC(=O)[C@H](NC(=O)[C@@H](N)Cc2ccc(O)cc2)C(C)(C)SSC1(C)C.Cl`, the EC50 in test [1] (Mus musculus) is 10.5 nM; in test [2] it was 21 nM; in test [5], “Not Active”.

In test [1], `COC(=O)[C@H]1NC(=O)C(Cc2ccccc2)OCCNC(=O)[C@@H](NC(=O)[C@@H](N)Cc2c(C)cc(O)cc2C)C(C)(C)SSC1(C)C` (single isomer, unassigned; less polar) [listing 1 of 2 here] had an EC50 of 143 nM. Besides, the Ki came to 43 nM in test [6] and 6.5 nM in test [7].

In test [1], `COC(=O)[C@H]1NC(=O)C(Cc2ccccc2)/C=C\CNC(=O)[C@@H](NC(=O)[C@@H](N)Cc2c(C)cc(O)cc2C)C(C)(C)SSC1(C)C` (single isomer, unassigned; less polar) [listing 1 of 2 here] displayed an EC50 above 1000 nM. The Ki was 45 nM in test [6] and 32 nM in test [7].

For `COC(=O)[C@H]1NC(=O)C(Cc2ccccc2)CCCNC(=O)[C@@H](NC(=O)[C@@H](N)Cc2c(C)cc(O)cc2C)C(C)(C)SSC1(C)C` (single isomer, unassigned; less polar) [listing 1 of 2 here], the inhibitory constant (Ki) is 79 nM in test [6] and 176 nM in test [7].

Consider `COC(=O)[C@H]1NC(=O)C(Cc2ccccc2)/C=C\CNC(=O)[C@@H](NC(=O)[C@@H](N)Cc2c(C)cc(O)cc2C)C(C)(C)SSC1(C)C` (single isomer, unassigned; less polar) [listing 2 of 2 here], for which the Ratio in test [8] turned out to be 0.7.

With `COC(=O)[C@H]1NC(=O)C(Cc2ccccc2)CCCNC(=O)[C@@H](NC(=O)[C@@H](N)Cc2c(C)cc(O)cc2C)C(C)(C)SSC1(C)C` (single isomer, unassigned; less polar) [listing 2 of 2 here], the Ratio in test [8] was determined as 2.3.

`COC(=O)[C@H]1NC(=O)C(Cc2ccccc2)OCCNC(=O)[C@@H](NC(=O)[C@@H](N)Cc2c(C)cc(O)cc2C)C(C)(C)SSC1(C)C` (single isomer, unassigned; less polar) [listing 2 of 2 here]: the Ratio in test [8] is 0.15.

As to `COC(=O)[C@H]1NC(=O)C(Cc2ccccc2)OCCNC(=O)[C@@H](NC(=O)[C@@H](N)Cc2c(C)cc(O)cc2C)C(C)(C)SSC1(C)C` (single isomer, unassigned; more polar) [listing 1 of 2 here], the EC50 in test [1] was above 1000 nM. The Ki turned out to be 91 nM in test [6] and 150 nM in test [7].

With `COC(=O)[C@H]1NC(=O)C(Cc2ccccc2)/C=C\CNC(=O)[C@@H](NC(=O)[C@@H](N)Cc2c(C)cc(O)cc2C)C(C)(C)SSC1(C)C` (single isomer, unassigned; more polar) [listing 1 of 2 here], the EC50 in test [1] stood at 247 nM. Besides, the Ki in test [6] is 2.3 nM; in test [7], 1.1 nM.

For the molecule `COC(=O)[C@H]1NC(=O)C(Cc2ccccc2)CCCNC(=O)[C@@H](NC(=O)[C@@H](N)Cc2c(C)cc(O)cc2C)C(C)(C)SSC1(C)C` (single isomer, unassigned; more polar) [listing 1 of 2 here], the EC50 in test [1] (Mus musculus) is above 1000 nM. The Ki stood at 21 nM in test [6] and 11 nM in test [7].

Regarding `COC(=O)[C@H]1NC(=O)C(Cc2ccccc2)/C=C\CNC(=O)[C@@H](NC(=O)[C@@H](N)Cc2c(C)cc(O)cc2C)C(C)(C)SSC1(C)C` (single isomer, unassigned; more polar) [listing 2 of 2 here], in test [8], the Ratio worked out at 0.5.

Turning to `COC(=O)[C@H]1NC(=O)C(Cc2ccccc2)CCCNC(=O)[C@@H](NC(=O)[C@@H](N)Cc2c(C)cc(O)cc2C)C(C)(C)SSC1(C)C` (single isomer, unassigned; more polar) [listing 2 of 2 here], the Ratio in test [8] was found to be 0.5.

On to `COC(=O)[C@H]1NC(=O)C(Cc2ccccc2)OCCNC(=O)[C@@H](NC(=O)[C@@H](N)Cc2c(C)cc(O)cc2C)C(C)(C)SSC1(C)C` (single isomer, unassigned; more polar) [listing 2 of 2 here], for which the Ratio in test [8] amounted to 1.7.

One may read the Ki as a measure of affinity in units of concentration, obtained from inhibition or displacement. Read a high Ki as a looser hold on the target.
